ChEMBL document CHEMBL1158468, “Synthesis, structure-activity relationships, and in vivo evaluation of N3-phenylpyrazinones as novel corticotropin-releasing factor-1 (CRF1) receptor antagonists” (J Med Chem, 2009)

Key:
[1] = biological target: T1, Corticotropin-releasing factor receptor 1 (Rattus norvegicus, UniProt P35353); experiment: Displacement of [125I]Tyr-ovine-CRF from CRF1 receptor in rat frontal cortex homogenate by gamma counting; format: tissue-based
T1 sequence (P35353 whole entry): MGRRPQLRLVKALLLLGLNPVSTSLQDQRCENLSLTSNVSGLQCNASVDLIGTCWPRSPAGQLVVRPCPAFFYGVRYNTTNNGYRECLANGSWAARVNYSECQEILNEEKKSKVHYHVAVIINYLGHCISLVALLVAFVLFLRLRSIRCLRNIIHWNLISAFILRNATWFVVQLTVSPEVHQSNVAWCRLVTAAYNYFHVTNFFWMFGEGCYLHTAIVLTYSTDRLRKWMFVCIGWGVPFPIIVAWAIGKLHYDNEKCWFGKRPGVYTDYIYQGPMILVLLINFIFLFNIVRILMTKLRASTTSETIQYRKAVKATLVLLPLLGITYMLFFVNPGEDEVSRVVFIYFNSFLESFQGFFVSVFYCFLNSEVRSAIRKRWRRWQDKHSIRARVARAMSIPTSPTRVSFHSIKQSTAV
In short: (§1)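 Washed homogenates of frozen rat frontal cortex (CRF1, 25 μg/well) or porcine choroid plexus (CRF2, 10 μg/well) in 50 mM Hepes pH 7.0, 10 mM MgCl2, 2 mM EGTA, protease inhibitors, 0.005% Triton X-100. Ligand 150 pM 125I-ovine-CRF (CRF1) or 100 pM 125I-sauvagine (CRF2). Incubation 2 h at 21 °C, then filtration and gamma counting. Nonspecific binding: 1 μM CRF1 reference antagonist or 1 μM α-helical CRF(9-41). IC50 from 5- or 10-point curves by nonlinear regression.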

[2] = Displacement of [125I]sauvagine from CRF2 receptor in pig choroid plexus homogenate by gamma counting; format: tissue-based, Sus scrofa; in short: as §1

Structure (SMILES)	IC50 [1]	IC50 [2]
CCCC(CCC)n1cc(Cl)nc(Nc2c(C)cc(C)cc2C)c1=O	2.4 nM	–
COC[C@@H](C)n1cc(Cl)nc(Nc2c(C)cc(C)cc2C)c1=O	12 nM	–
COC[C@@H](C)n1cc(Cl)nc(Nc2cc(C)c(OC)cc2C)c1=O	1.7 nM	–
C#Cc1cn([C@H](C)C2CC2)c(=O)c(Nc2ccc(OC)nc2C(F)(F)F)n1	5.6 nM	–
COc1ccc(Nc2nc(C#N)cn([C@H](C)C3CC3)c2=O)c(C(F)(F)F)n1	6.7 nM	–
CC[C@H](C1CC1)n1cc(Cl)nc(Nc2ccc(C)cc2C)c1=O	6.6 nM	–
CCOc1cc(C)c(Nc2nc(Cl)cn([C@@H](COC)C3CC3)c2=O)cc1C	1.5 nM	–
CCC(CC)Cn1cc(Cl)nc(Nc2c(C)cc(C)cc2C)c1=O	39 nM	–
CCN(c1c(Cl)cc(OC)cc1Cl)c1nccn([C@H](C)C2CC2)c1=O	34 nM	–
COC[C@H](C1CC1)n1cc(Cl)nc(Nc2cc(C)c(OC)cc2C)c1=O	0.29 nM	> 10 µM
COc1cc(C)c(Nc2nc(Cl)cn([C@H](C)C3CC3)c2=O)cc1C	0.42 nM	–
COc1cc(C)c(Nc2nc(Cl)cn([C@@H](CO)C3CC3)c2=O)cc1C	10 nM	–
C=Cc1cn([C@H](C)C2CC2)c(=O)c(Nc2ccc(OC)nc2C(F)(F)F)n1	1200 nM	–
CC[C@H](C1CC1)n1cc(Cl)nc(N(CC)c2cc(C)c(C)cc2C)c1=O	1.5 nM	–
CC[C@H](C1CC1)n1cc(Cl)nc(Nc2cc(C)c(OC)cc2C)c1=O	0.27 nM	–
COC[C@@H](C1CC1)n1cc(Cl)nc(Nc2cc(C)c(OCc3ccccc3)cc2C)c1=O	910 nM	–
CC[C@H](C1CC1)n1cc(Cl)nc(Nc2c(C)cc(C)cc2C)c1=O	0.63 nM	–
CC[C@H](C1CC1)n1cc(Cl)nc(Nc2c(C)cc(OC)cc2C)c1=O	0.52 nM	–
COC[C@@H](C1CC1)n1cc(Cl)nc(Nc2cc(C)c(O)cc2C)c1=O	280 nM	–
COc1cc(Br)c2c(c1)OCCN2c1nc(Cl)cn([C@H](C)C2CC2)c1=O	19 nM	–
COCC(COC)n1cc(Cl)nc(Nc2c(C)cc(C)cc2C)c1=O	16 nM	–
Cc1cc(C)c(Nc2nc(Cl)cn([C@H](C)C3CC3)c2=O)c(C)c1	1.7 nM	–
CC[C@H](COC)n1cc(Cl)nc(Nc2cc(C)c(OC)cc2C)c1=O	0.59 nM	–
CCC(CC)n1cc(Cl)nc(Nc2c(C)cc(C)cc2C)c1=O	2.9 nM	–
CC[C@H](COC)n1cc(Cl)nc(Nc2c(C)cc(C)cc2C)c1=O	1.4 nM	–
